# Data: ChEMBL document CHEMBL1126922, “Synthesis of 2,4-disubstituted thiazoles and selenazoles as potential antitumor and antifilarial agents: 1. Methyl 4-(isothiocyanatomethyl)thiazole-2-carbamates, -selenazole-2- carbamates, and related derivatives” (J Med Chem, 1993)
# Key:
# L1210 [1] = experiment: Growth rate measured as ratio of population doubling time of control cells to that of treated L1210 cells at 10 uM
# L1210 [2] = experiment: Growth rate measured as ratio of population doubling time of control cells to that of treated L1210 cells at 100 uM; type: functional, Mus musculus
# Outline: (§1)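 L1210 cells were grown in static suspension at 38 °C in Fischer's medium with 10% heat-inactivated horse serum, with test compound present continuously for 3 days. Growth rate is the treated/control slope of semilog cell number versus time, calculated as control doubling time ÷ treated doubling time. If growth slowed during the run, the final rate at day 3 was used.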
# L1210 [3] = experiment: Growth rate in leukemia L1210 cells at 100 uM; type: functional, Mus musculus
# Outline: as §1
# L1210 [4] = experiment: In vitro inhibitory concentration of compound against leukemia L1210 cells; type: functional, cell-based; details: Mus musculus
# Outline: (§2)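 L1210 murine leukemia cells kept in static suspension culture at 38 °C in Fischer's medium with 10% heat-inactivated horse serum. Growth measured over 3 days with the compound present continuously at various concentrations. Growth rate = control doubling time / treated doubling time, using the final rate if growth slowed. IC50 = concentration that cuts growth rate to 50% of control.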
# L1210 [5] = experiment: Effect on DNA synthesis in L1210 measured by inhibition of incorporation of [3H]dThd into acid insoluble material after 0 hours expressed as percent of control; type: functional, Mus musculus; parameters: scale not given: the % may be the effect or the level left
# Outline: (§3)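 L1210 cells given 100 μM compound together with [methyl-3H]dThd (20 Ci/mmol, 1 μCi/mL) or [5-3H]Urd (28.5 Ci/mmol, 1 μCi/mL). Label pulse lasted 1 h, started either at compound addition (0 h) or 6 h later. 3H in the acid-insoluble fraction was counted by liquid scintillation. Values are % of control, mean of two determinations in separate experiments, with range.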
# L1210 [6] = experiment: Effect on DNA synthesis in L1210 measured by inhibition of incorporation of [3H]dThd into acid insoluble material after 6 hours expressed as percent of control; type: functional, Mus musculus; parameters: scale not given: the % may be the effect or the level left
# Outline: as §3
# L1210 [7] = experiment: Effect on RNA synthesis in L1210 measured by inhibition of incorporation of [3H]uridine into acid insoluble material after 6 hours expressed as percent of control; type: functional, Mus musculus; parameters: scale not given: the % may be the effect or the level left
# Outline: as §3
# L1210 [8] = experiment: Effect on protein synthesis in L1210 measured by inhibition of incorporation of [3H]leucine into acid insoluble material after 0 hours expressed as percent of control; type: functional, Mus musculus; parameters: scale not given: the % may be the effect or the level left
# Outline: (§4)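 100 μM compound and L-[3,4,5-3H]leucine (143 Ci/mmol, 1 μCi/mL) were added together to L1210 cells ((1-1.5) × 10^5 cells/mL) for a 1 h pulse, started at 0 h or 6 h after compound. Duplicate samples were chilled in ice-cold Puck's Saline G, washed, and precipitated with BSA plus 8% perchloric acid on ice for 30 min. The pellet was hydrolysed in 1 N NaOH at 37 °C and counted; results are % of control.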
# L1210 [9] = experiment: Effect on protein synthesis in L1210 measured by inhibition of incorporation of [3H]leucine into acid insoluble material after 6 hours expressed as percent of control; type: functional, Mus musculus; parameters: scale not given: the % may be the effect or the level left
# Outline: as §4
# L1210 [10] = experiment: Effect on RNA synthesis in L1210 measured by inhibition of incorporation of [3H]uridine into acid insoluble material after 0 hours expressed as percent of control; type: functional, Mus musculus; parameters: scale not given: the % may be the effect or the level left
# Outline: as §3
# L1210 [11] = experiment: In vitro inhibitory concentration of compound against leukemia L1210 cells; No significant inhibition; type: functional, cell-based, Mus musculus
# Outline: as §2
SMILES,GR (L1210 [2]),IC50 (L1210 [4]),other results
COC(=O)Nc1nc(CCI)cs1,,,GR (L1210 [1]): 92%
COC(=O)Nc1nc(CCl)c[se]1,103%,,
COC(=O)Nc1nc(CCO)cs1,,,GR control (L1210 [3]): 102%
COC(=O)Nc1nc(CCN=C=S)cs1,0%,26 µM,
CCOC(=O)Cc1csc(NC(=O)OC)n1,104%,,
COC(=O)Nc1nc(CCCl)cs1,92%,,
COC(=O)Nc1nc(CN=C=S)c[se]1,31%,22 µM,
COC(=O)Nc1nc(CN=C=S)cs1,0%,3.2 µM,Effect (L1210 [5]): 88%; Effect (L1210 [6]): 56%; Effect (L1210 [7]): 67%; Effect (L1210 [8]): 58%; Effect (L1210 [9]): 48%; Effect (L1210 [10]): 74%
COC(=O)Nc1nc(CN=C=[Se])cs1,0%,7.6 µM,
COC(=O)Nc1nc(CCl)cs1,96%,,IC50 (L1210 [11]): Not Active
